Columns and labels:
Assay type in all cases: functional
[1] = tested on: SK-OV-3; test: Cytotoxicity against human SKOV3 cells assessed as cell growth at 10 uM after 48 hrs by sulforhodamine B assay relative to control; settings: SK-OV-3, 48 h, read-out: Activity
Outline: (§1)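 Adherent cells were grown in RPMI 1640 with 5% FBS and 2 mM L-glutamine, seeded at 5000–40 000 cells/well by doubling time, and held 24 h at 37 °C, 5% CO2 before drug. Time-zero plates were TCA-fixed. Compound in DMSO, single dose 10 μM, 48 h. Cells were fixed with cold TCA (final 10%, 60 min, 4 °C) and stained with 0.4% SRB. Bound dye was dissolved in 10 mM Tris base and read at 515 nm. Percent growth was derived from time-zero, control and treated absorbances.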

[2] = Cytotoxicity against human NCI-ADR-RES cells assessed as cell growth at 10 uM after 48 hrs by sulforhodamine B assay relative to control; settings: read-out: Activity; outline: as §1
[3] = Cytotoxicity against human OVCAR8 cells assessed as cell growth at 10 uM after 48 hrs by sulforhodamine B assay relative to control; settings: OVCAR-8, 48 h, read-out: Activity; outline: as §1
[4] = Cytotoxicity against human OVCAR4 cells assessed as cell growth at 10 uM after 48 hrs by sulforhodamine B assay relative to control; settings: OVCAR-4, 48 h, read-out: Activity; outline: as §1
[5] = Cytotoxicity against human OVCAR3 cells assessed as cell growth at 10 uM after 48 hrs by sulforhodamine B assay relative to control; settings: OVCAR-3, 48 h, read-out: Activity; outline: as §1
[6] = Cytotoxicity against human UACC62 cells assessed as cell growth at 10 uM after 48 hrs by sulforhodamine B assay relative to control; settings: UACC-62, 48 h, read-out: Activity
Outline: (§2)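 NCI-60 single-dose screen. Cells were grown in RPMI 1640 with 5% FBS and 2 mM L-glutamine, seeded at 5000–40 000 cells/well according to doubling time, and pre-incubated 24 h at 37 °C, 5% CO2. Time-zero plates were TCA-fixed at dosing. Compound in DMSO was given at 10 μM for 48 h. Cells were then fixed in cold TCA, stained with 0.4% SRB, solubilised in 10 mM Tris base and read at 515 nm. Growth % was calculated from time-zero, control and treated absorbances.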

[7] = tested on: MDA-MB-435; test: Cytotoxicity against human MDA-MB-435 cells assessed as cell growth at 10 uM after 48 hrs by sulforhodamine B assay relative to control; settings: MDA-MB-435, 48 h, read-out: Activity; outline: as §1
[8] = tested on: M14; test: Cytotoxicity against human M14 cells assessed as cell growth at 10 uM after 48 hrs by sulforhodamine B assay relative to control; settings: M14, 48 h, read-out: Activity; outline: as §1
[9] = tested on: LOX IMVI; test: Cytotoxicity against human LOXIMVI cells assessed as cell growth at 10 uM after 48 hrs by sulforhodamine B assay relative to control; settings: read-out: Activity; outline: as §1
[10] = tested on: U-251; test: Cytotoxicity against human U251 cells assessed as cell growth at 10 uM after 48 hrs by sulforhodamine B assay relative to control; settings: U-251, 48 h, read-out: Activity; outline: as §2
[11] = tested on: SF-539; test: Cytotoxicity against human SF539 cells assessed as cell growth at 10 uM after 48 hrs by sulforhodamine B assay relative to control; settings: SF-539, 48 h, read-out: Activity; outline: as §1
[12] = tested on: KM12; test: Cytotoxicity against human KM12 cells assessed as cell growth at 10 uM after 48 hrs by sulforhodamine B assay relative to control; settings: KM12, 48 h, read-out: Activity; outline: as §1
[13] = tested on: HT-29; test: Cytotoxicity against human HT-29 cells assessed as cell growth at 10 uM after 48 hrs by sulforhodamine B assay relative to control; settings: HT-29, 48 h, read-out: Activity; outline: as §1
[14] = tested on: NCI-H522; test: Cytotoxicity against human NCI-H522 cells assessed as cell growth at 10 uM after 48 hrs by sulforhodamine B assay relative to control; settings: NCI-H522, 48 h, read-out: Activity; outline: as §1
[15] = tested on: NCI-H460; test: Cytotoxicity against human NCI-H460 cells assessed as cell growth at 10 uM after 48 hrs by sulforhodamine B assay relative to control; settings: NCI-H460, 48 h, read-out: Activity; outline: as §1
[16] = tested on: NCI-H322M; test: Cytotoxicity against human NCI-H322M cells assessed as cell growth at 10 uM after 48 hrs by sulforhodamine B assay relative to control; settings: read-out: Activity; outline: as §1
[17] = tested on: NCI-H23; test: Cytotoxicity against human NCI-H23 cells assessed as cell growth at 10 uM after 48 hrs by sulforhodamine B assay relative to control; settings: NCI-H23, 48 h, read-out: Activity; outline: as §1
[18] = tested on: HOP-62; test: Cytotoxicity against human HOP62 cells assessed as cell growth at 10 uM after 48 hrs by sulforhodamine B assay relative to control; settings: HOP-62, 48 h, read-out: Activity; outline: as §1
[19] = tested on: A549; test: Cytotoxicity against human A549 cells assessed as cell growth at 10 uM after 48 hrs by sulforhodamine B assay relative to control; settings: A549, 48 h, read-out: Activity; outline: as §1
[20] = tested on: K562; test: Cytotoxicity against human K562 cells assessed as cell growth at 10 uM after 48 hrs by sulforhodamine B assay relative to control; settings: K562, 48 h, read-out: Activity
Outline: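 Suspension lines were cultured in RPMI 1640 with 5% FBS and 2 mM L-glutamine, plated at 5000–40 000 cells/well and preincubated 24 h (37 °C, 5% CO2). Compound in DMSO was given at a single 10 μM dose for 48 h. Settled cells were fixed with 80% TCA (final 16%), then stained with SRB and read at 515 nm. Growth percentage was taken relative to time-zero and untreated control absorbances.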

[21] = tested on: 786-0; test: Cytotoxicity against human 786-0 cells assessed as cell growth at 10 uM after 48 hrs by sulforhodamine B assay relative to control; settings: 786-0, 48 h, read-out: Activity; outline: as §1
[22] = tested on: RXF 393; test: Cytotoxicity against human RXF393 cells assessed as cell growth at 10 uM after 48 hrs by sulforhodamine B assay relative to control; settings: RXF 393, 48 h, read-out: Activity; outline: as §1
[23] = tested on: SN12C; test: Cytotoxicity against human SN12C cells assessed as cell growth at 10 uM after 48 hrs by sulforhodamine B assay relative to control; settings: read-out: Activity; outline: as §1
[24] = Cytotoxicity against human UO31 cells assessed as cell growth at 10 uM after 48 hrs by sulforhodamine B assay relative to control; settings: UO-31, 48 h, read-out: Activity; outline: as §2
[25] = tested on: PC-3; test: Cytotoxicity against human PC3 cells assessed as cell growth at 10 uM after 48 hrs by sulforhodamine B assay relative to control; settings: PC-3, 48 h, read-out: Activity; outline: as §1
[26] = tested on: DU-145; test: Cytotoxicity against human DU145 cells assessed as cell growth at 10 uM after 48 hrs by sulforhodamine B assay relative to control; settings: DU-145, 48 h, read-out: Activity; outline: as §1
[27] = tested on: T47D; test: Cytotoxicity against human T47D cells assessed as cell growth at 10 uM after 48 hrs by sulforhodamine B assay relative to control; settings: read-out: Activity; outline: as §1
[28] = tested on: NCI-H226; test: Cytotoxicity against human NCI-H226 cells assessed as cell growth at 10 uM after 48 hrs by sulforhodamine B assay relative to control; settings: NCI-H226, 48 h, read-out: Activity; outline: as §1

In the case of COc1nccc2c(-c3cccc(F)c3)nc(N)nc12, the growth at 10 µM [1] was 105%, the growth at 10 µM [2] was 110% and the growth at 10 µM [3] was 85.6%. For the same compound, the growth at 10 µM [4] was 97.6%, the growth at 10 µM [5] was 107% and the growth at 10 µM [6] was 101%. The growth at 10 µM [7] was 118%, the growth at 10 µM [8] was 118% and the growth at 10 µM [9] was 101%. For the same compound, the growth at 10 µM [10] was 94.9%, the growth at 10 µM [11] was 97.2% and the growth at 10 µM [12] was 104%. The growth at 10 µM [13] was 96.4%, the growth at 10 µM [14] was 78.6% and the growth at 10 µM [15] was 112%. The growth at 10 µM [16] was 112%, the growth at 10 µM [17] was 104% and the growth at 10 µM [18] was 104%. It also gave a growth at 10 µM [19] of 94.7%, a growth at 10 µM [20] of 95.2% and a growth at 10 µM [21] of 100%. The growth at 10 µM [22] was 101%, the growth at 10 µM [23] was 115% and the growth at 10 µM [24] was 109%. For the same compound, the growth at 10 µM [25] was 93%, the growth at 10 µM [26] was 110% and the growth at 10 µM [27] was 93.5%. The growth at 10 µM [28] was 98.2%.
